For five compounds, IC50 results are on record in ChEMBL document CHEMBL1240396, “In vitro sensitivities of Plasmodium falciparum to different antimalarial drugs in Uganda” (Antimicrob Agents Chemother, 2010).

SMILES strings stand for the structures.

Experiment [1] concerns Plasmodium falciparum. In words: Antimicrobial activity against chloroquine-sensitive Plasmodium falciparum D6 by ELISA. The experiment is classed as functional, organism-based. The essentials: (§1)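 Reference laboratory lines run as controls. Drug-predosed wells held seven duplicate 2-fold dilutions (CQ 15.7–1,002 nM; MDAQ 6.25–400 nM; QN 15.4–985 nM; DHA 0.13–8.5 nM; LM 0.2–12.5 nM; PQ 1.6–100 nM). Incubated 72 h, 37°C, 5% CO2, freeze-thawed, and HRP-2 measured by ELISA at A450 against drug-free wells. IC50 by nonlinear regression.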

The subject of experiment [2] is Plasmodium falciparum. In words: Antimicrobial activity against chloroquine-sensitive Plasmodium falciparum HB3 by ELISA.
Experiment [3] concerns Plasmodium falciparum. In words: Antimicrobial activity against chloroquine-resistant Plasmodium falciparum W2 by ELISA.
Experiment [4] deals with Plasmodium falciparum. In words: Antimicrobial activity against chloroquine-resistant Plasmodium falciparum K1 by ELISA. The experiment is classed as functional, organism-based. The essentials: as §1
Experiment [5] concerns Plasmodium falciparum. Nature of the experiment: Antimicrobial activity against Plasmodium falciparum by ELISA. It counts as functional, organism-based. In outline:
(§2)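 Fresh patient isolates, taken before therapy, washed in RPMI 1640, diluted with group O erythrocytes to 0.05% parasitemia, ~2% PCV with 0.5% Albumax II. Added to dried predosed wells with seven duplicate 2-fold dilutions (CQ 15.7–1,002 nM; MDAQ 6.25–400 nM; QN 15.4–985 nM; DHA 0.13–8.5 nM; LM 0.2–12.5 nM; PQ 1.6–100 nM). Incubated 72 h, 37°C, 5% CO2, then freeze-thawed. HRP-2 ELISA (A450) compared against drug-free wells. IC50 from nonlinear regression.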

The subject of experiment [6] is Plasmodium falciparum. Nature of the experiment: Antimicrobial activity against Plasmodium falciparum harboring mdr1 N86Y/D1246Y/Y184F mutant gene by ELISA. The experiment is classed as functional, organism-based. The essentials: as §2

`C[C@H]1[C@@H](O)O[C@@H]2O[C@@]3(C)CC[C@H]4[C@H](C)CC[C@@H]1[C@@]24OO3` [ARTENIMOL]: the IC50 in experiment [1] turned out to be 0.79 nM; in experiment [2], 0.71 nM; in experiment [3] it was 0.41 nM; in experiment [4], 0.49 nM; in experiment [5], 0.55 nM.

Take `CCNCc1cc(Nc2ccnc3cc(Cl)ccc23)ccc1O` [DESETHYL AMODIAQUINE]: the IC50 in experiment [1] came to 30.9 nM; in experiment [2], 29.8 nM; in experiment [6], 6.3 nM; in experiment [3], 268 nM; in experiment [4], 262 nM; in experiment [5], 66.4 nM.

Take `CCCCN(CCCC)CC(O)c1cc(Cl)cc2c1-c1ccc(Cl)cc1/C2=C/c1ccc(Cl)cc1` (stereo not drawn) [LUMEFANTRINE]: the IC50 in experiment [1] was determined as 1.82 nM; in experiment [2], 1.41 nM; in experiment [6] it was 0.19 nM; in experiment [3], 0.45 nM; in experiment [4] it was 0.31 nM; in experiment [5], 0.51 nM.

On to `Clc1ccc2c(N3CCN(CCCN4CCN(c5ccnc6cc(Cl)ccc56)CC4)CC3)ccnc2c1` [PIPERAQUINE], for which the IC50 turned out to be 6.26 nM in experiment [1]; 10.5 nM in experiment [2]; 1.6 nM in experiment [6]; 12.5 nM in experiment [4]; 6.1 nM in experiment [5].

Turning to `C=C[C@H]1CN2CC[C@H]1C[C@H]2[C@H](O)c1ccnc2ccc(OC)cc12` [QUININE], the IC50 in experiment [1] stood at 107 nM; in experiment [2] it was 236 nM; in experiment [6], 15.4 nM; in experiment [3] it was 491 nM; in experiment [4], 276 nM; in experiment [5] it was 94.4 nM.
